The target of test [1] is T1, Alpha-glucosidase MAL12 (Saccharomyces cerevisiae S288c, UniProt P53341). Put plainly: Inhibition of yeast alpha-glucosidase at 2 mM after 10 to 30 mins.
Test [2] is described as follows: Inhibition of almond beta-glucosidase at pH 7.3 after 10 to 30 mins. Also noted: species or system Prunus dulcis.
Test [3] deals with T2, Glucosylceramidase (Bos taurus, UniProt Q2KHZ8).
T2 sequence (Q2KHZ8 whole entry): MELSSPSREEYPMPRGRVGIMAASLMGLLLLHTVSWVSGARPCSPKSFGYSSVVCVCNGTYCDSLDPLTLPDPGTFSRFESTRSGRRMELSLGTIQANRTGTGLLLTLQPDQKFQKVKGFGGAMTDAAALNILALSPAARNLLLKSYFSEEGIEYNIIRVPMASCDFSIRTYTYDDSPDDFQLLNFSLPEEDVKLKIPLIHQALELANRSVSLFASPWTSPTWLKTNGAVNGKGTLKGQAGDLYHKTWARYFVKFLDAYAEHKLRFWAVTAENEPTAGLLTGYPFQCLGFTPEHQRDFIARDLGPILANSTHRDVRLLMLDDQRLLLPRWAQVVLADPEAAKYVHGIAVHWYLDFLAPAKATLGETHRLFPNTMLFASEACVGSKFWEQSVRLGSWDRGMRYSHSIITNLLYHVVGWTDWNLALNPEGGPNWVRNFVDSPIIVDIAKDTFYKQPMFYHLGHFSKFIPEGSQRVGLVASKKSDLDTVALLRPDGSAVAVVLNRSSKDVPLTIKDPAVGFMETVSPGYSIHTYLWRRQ
The test is described as follows: Inhibition of bovine liver beta-glucosidase at 2 mM after 10 to 30 mins.

The nature of test [4]: Inhibition of jack beans alpha-mannosidase at 2 mM after 10 to 30 mins. Also noted: species or system Canavalia ensiformis.
Test [5] in a line: Inhibition of Helix pomatia beta-mannosidase at 2 mM after 10 to 30 mins.
Test [6] addresses T3, Uncharacterized protein (Sus scrofa, UniProt I3LIR5).
T3 sequence (I3LIR5 whole entry): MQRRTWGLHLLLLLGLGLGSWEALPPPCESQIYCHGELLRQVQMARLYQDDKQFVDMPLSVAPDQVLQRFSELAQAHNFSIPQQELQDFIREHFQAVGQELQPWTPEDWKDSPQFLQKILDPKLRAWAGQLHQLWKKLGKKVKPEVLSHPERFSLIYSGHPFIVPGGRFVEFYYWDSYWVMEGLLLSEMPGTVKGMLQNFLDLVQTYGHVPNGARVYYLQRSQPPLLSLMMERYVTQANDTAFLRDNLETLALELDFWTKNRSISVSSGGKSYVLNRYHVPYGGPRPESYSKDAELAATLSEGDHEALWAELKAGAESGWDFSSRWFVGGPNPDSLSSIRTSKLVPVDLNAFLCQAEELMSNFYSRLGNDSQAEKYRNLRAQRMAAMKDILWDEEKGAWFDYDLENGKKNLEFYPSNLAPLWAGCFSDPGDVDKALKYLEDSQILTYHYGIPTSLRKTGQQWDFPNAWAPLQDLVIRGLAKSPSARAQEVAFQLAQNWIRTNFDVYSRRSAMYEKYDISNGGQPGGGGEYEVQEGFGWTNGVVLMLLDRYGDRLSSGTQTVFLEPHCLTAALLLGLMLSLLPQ
The test is described as follows: Inhibition of pig kidney trehalase after 10 to 30 mins.

The nature of test [7]: Inhibition of Aspergillus niger amyloglucosidase at 2 mM after 10 to 30 mins.
A short description of test [8]: Inhibition of Penicillium decumbens naringinase after 10 to 30 mins.
For test [9], the target named is Alpha-galactosidase (Coffea arabica) (UniProt Q42656). The test is described as follows: Inhibition of green coffee bean alpha-galactosidase at 2 mM after 10 to 30 mins.
Sequence of Alpha-galactosidase (Coffea arabica) (Q42656 16-378 limits assumed): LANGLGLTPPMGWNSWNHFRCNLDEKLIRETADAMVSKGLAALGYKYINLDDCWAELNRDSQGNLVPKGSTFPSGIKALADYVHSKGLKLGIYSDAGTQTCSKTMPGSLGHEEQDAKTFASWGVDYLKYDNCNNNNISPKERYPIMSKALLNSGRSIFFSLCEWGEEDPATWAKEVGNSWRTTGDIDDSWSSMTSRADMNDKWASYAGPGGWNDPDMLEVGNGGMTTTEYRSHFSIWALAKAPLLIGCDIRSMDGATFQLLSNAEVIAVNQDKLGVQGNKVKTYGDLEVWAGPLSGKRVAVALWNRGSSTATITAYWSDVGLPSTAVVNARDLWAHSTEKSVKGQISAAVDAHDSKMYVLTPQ
Test [10] has as its target Oligo-1,6-glucosidase IMA1 (Saccharomyces cerevisiae S288c) (UniProt P53051). The test is described as follows: Inhibition of yeast isomaltase at 2 mM after 10 to 30 mins.
Test [11] addresses T1, Alpha-glucosidase MAL12. Put plainly: Inhibition of yeast alpha-glucosidase after 10 to 30 mins.
Test [12] in a line: Inhibition of jack beans alpha-mannosidase after 10 to 30 mins. Also noted: species or system Canavalia ensiformis.
Test [13] in a line: Inhibition of Helix pomatia beta-mannosidase after 10 to 30 mins.
Test [14] addresses T3, Uncharacterized protein. The test is described as follows: Inhibition of pig kidney trehalase at 2 mM after 10 to 30 mins.
Test [15] can be described thus: Binding affinity to almond beta-glucosidase by FRET assay. Also noted: species or system Prunus dulcis. An outline of the steps:
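Direct titration: almond β-glucosidase 1.25 µM in 0.05 M potassium phosphate pH 7.3, 37 °C. Inhibitor stock (50 µM, made in the enzyme solution) added portion-wise to ~6 µM. Excitation 280 nm. Tryptophan emission read at 339 nm and dansyl emission at 515 nm at 10–15 ratios. Kd from least-squares fit to a 1:1 model. Reverse titration (enzyme into 1.0 µM inhibitor, 515 nm) gave confirmation.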

A short description of test [16]: Inhibition of Aspergillus niger amyloglucosidase after 10 to 30 mins.

The source made the active and inactive calls. The rule behind the calls is not given here.

T1 sequence (P53341 whole entry): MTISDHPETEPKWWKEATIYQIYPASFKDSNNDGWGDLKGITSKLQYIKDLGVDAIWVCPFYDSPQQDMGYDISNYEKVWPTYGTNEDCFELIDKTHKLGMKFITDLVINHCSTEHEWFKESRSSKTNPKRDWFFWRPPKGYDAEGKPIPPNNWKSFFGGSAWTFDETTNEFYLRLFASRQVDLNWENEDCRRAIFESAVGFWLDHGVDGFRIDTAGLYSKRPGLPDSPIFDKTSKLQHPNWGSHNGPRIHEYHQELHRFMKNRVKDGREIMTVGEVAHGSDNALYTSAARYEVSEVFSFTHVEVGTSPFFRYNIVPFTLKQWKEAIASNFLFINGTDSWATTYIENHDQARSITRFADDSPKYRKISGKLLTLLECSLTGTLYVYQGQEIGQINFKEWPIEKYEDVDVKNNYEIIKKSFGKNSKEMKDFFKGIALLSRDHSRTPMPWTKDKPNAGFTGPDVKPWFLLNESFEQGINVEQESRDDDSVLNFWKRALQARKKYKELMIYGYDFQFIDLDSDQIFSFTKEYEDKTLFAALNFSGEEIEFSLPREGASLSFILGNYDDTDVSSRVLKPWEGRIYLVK
Sequence of Oligo-1,6-glucosidase IMA1 (Saccharomyces cerevisiae S288c) (P53051 whole entry): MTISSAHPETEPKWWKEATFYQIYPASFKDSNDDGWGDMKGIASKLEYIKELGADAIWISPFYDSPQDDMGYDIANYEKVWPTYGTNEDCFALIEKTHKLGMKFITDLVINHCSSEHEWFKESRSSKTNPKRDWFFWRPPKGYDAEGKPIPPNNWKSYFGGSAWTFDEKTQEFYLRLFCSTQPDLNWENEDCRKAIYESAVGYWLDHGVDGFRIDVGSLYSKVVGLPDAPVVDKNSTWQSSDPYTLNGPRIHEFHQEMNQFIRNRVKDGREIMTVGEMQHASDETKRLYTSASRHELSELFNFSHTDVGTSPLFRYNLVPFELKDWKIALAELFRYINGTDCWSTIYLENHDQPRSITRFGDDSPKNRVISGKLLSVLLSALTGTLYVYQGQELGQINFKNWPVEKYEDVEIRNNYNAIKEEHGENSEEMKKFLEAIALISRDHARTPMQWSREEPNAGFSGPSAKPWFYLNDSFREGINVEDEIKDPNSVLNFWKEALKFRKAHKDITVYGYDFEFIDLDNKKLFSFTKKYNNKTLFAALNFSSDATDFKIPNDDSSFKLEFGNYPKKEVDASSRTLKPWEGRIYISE

One may read the Ki as a dissociation constant, usually derived from enzyme kinetics or from competition with a known ligand. On to `Cl.NCCCC/N=C1\SC[C@@H]2[C@@H](O)[C@H](O)[C@@H](O)[C@@H](O)N12`, for which the Ki result was “Not Active” in test [1]; 12.8 µM in test [2]; “Not Active” in [3]; “Not Active” in [4]; “Not Active” in test [5]; 116 µM in test [6]. In addition, the figures for the Ki entry in test [7] and in test [8] were “Not Active” and 1.8 µM, respectively. The inhibition result in [9] and in test [10] was “inactive” throughout.
As for `CN(C)c1ccc(-c2cnc(-c3ccc(S(=O)(=O)NCCCC/N=C4\SC[C@@H]5[C@@H](O)[C@H](O)[C@@H](O)[C@@H](O)N45)cc3)o2)cc1`, the Ki in test [11] is 714 µM; in test [2] it was 0.55 µM; in test [12], 235 µM; in [13] (read-out: Ki) it was 522 µM; in test [14], “Not Active”; in test [7] it was “Not Active”. Moreover, the affinity in [8] corresponds to a Ki of 1.2 µM. The inhibition result in test [9] and in [10] was “inactive” each time.
By Kd is commonly meant the constant that tells how readily two partners part at equilibrium. A lower Kd goes with tighter binding. `CN(C)c1cccc2c(S(=O)(=O)NCCCC/N=C3\SC[C@@H]4[C@@H](O)[C@H](O)[C@@H](O)[C@@H](O)N34)cccc12`: the Ki was 246 µM in [11]; 0.36 µM in test [2]; “Not Active” in test [4]; 387 µM in test [13] (read-out: Ki); 293 µM in [6]; “Not Active” in test [7]. The molecule further gave a Ki in test [8] of 0.21 µM. Also, the inhibition entry in test [9] and in test [10] was “inactive” throughout. The equilibrium dissociation constant (Kd) in test [15] was determined as 0.2 µM.
Consider `CCCCCCCC/N=C1\SC[C@@H]2[C@@H](O)[C@H](O)[C@@H](O)[C@@H](O)N12`, for which the Ki result in test [1] is “Not Active”; in test [2], 0.76 µM; in test [4], “Not Active”; in [13], “Not Active”; in test [6] it was 13.4 µM; in test [8] it was 0.23 µM. For the same molecule, the inhibition entry in [9] and in test [10] was “inactive” each time.
As for `CCN(CC)c1ccc2cc(C(=O)NCCCC/N=C3\SC[C@@H]4[C@@H](O)[C@H](O)[C@@H](O)[C@@H](O)N34)c(=O)oc2c1`, the Ki in test [11] stood at 313 µM; in test [2], 0.45 µM; in test [12], 199 µM; in test [13] (read-out: Ki), 11 µM; in [6], 28.2 µM; in test [16], 167 µM. Moreover, the affinity in [8], expressed as Ki, was 0.072 µM. Besides, the inhibition result in test [9] and in test [10] was “inactive” each time.

The record behind these values is ChEMBL document CHEMBL1268950, “Fluorescent-tagged sp2-iminosugars with potent β-glucosidase inhibitory activity” (Bioorg Med Chem, 2010).
